The source of these data is ChEMBL document CHEMBL1158684, “Cicadapeptins I and II: new Aib-containing peptides from the entomopathogenic fungus Cordyceps heteropoda” (2005).

Structures are written as SMILES. Activity calls are given as the source filed them. No cut-off for these calls is given here. Where a SMILES comes first, the peptide text is derived from it. [ ]: non-standard residue; d: D form. The star is where a group is joined. Hyp = O=C(O)[C@@H]1C[C@@H](O)CN1; Decanoyl = CCCCCCCCCC(=O)*; X1 = CC(C)C[C@@H](CN)N*; Aib = CC(C)(N)C(=O)O

Experiment [1] has as its system Bacillus subtilis. Description: Antimicrobial activity against Bacillus subtilis at 100 ug/disk by disk diffusion assay. The conditions noted are these: read-out: IZ. The class given is functional. The procedure, abridged: (§1)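 Bacterial targets grown 24 h in nutrient broth. 0.6 mL of culture was spread on 9 cm nutrient agar plates and dried 1 h. Test samples in 10 µL MeOH were applied to 4 mm filter paper disks, air-dried 1 h and placed on the plates. Read-out was the inhibition zone diameter in mm.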
A general note: A growth-free zone around the sample is the usual read-out of agar diffusion tests.

The subject of experiment [2] is Escherichia coli. In words: Antimicrobial activity against Escherichia coli at 100 ug/disk by disk diffusion assay. The format is functional. The conditions noted are these: read-out: IZ. The essentials: as §1
Experiment [3] relates to Bacillus cereus. In words: Antimicrobial activity against Bacillus cereus at 100 ug/disk by disk diffusion assay. The class given is functional. The conditions noted are these: read-out: IZ. The essentials:
as §1

In experiment [4] the test system is Bacillus cereus. Description: Antimicrobial activity against Bacillus cereus by disk diffusion assay. The format is functional, organism-based. The essentials: as §1
Experiment [5] deals with Colletotrichum gloeosporioides. Description: Antimicrobial activity against Colletotrichum gloeosporioides by disk diffusion assay. The class given is functional. The procedure, abridged:
(§2)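 Filamentous fungal targets were tested on potato dextrose agar plates spread with 0.6 mL spore suspension (1 × 10^6 spores/mL) and dried 1 h. Samples in 10 µL MeOH were loaded on 4 mm paper disks, air-dried 1 h and laid on the plates. Activity was scored as inhibition zone size in mm.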

For experiment [6], the system named is Colletotrichum fragariae. In words: Antimicrobial activity against Colletotrichum fragariae by disk diffusion assay. The class given is functional. The procedure, abridged:
as §2

Experiment [7] has as its system Escherichia coli. In words: Antimicrobial activity against Escherichia coli by disk diffusion assay. The class given is functional, organism-based. The procedure, abridged: as §1
Experiment [8] deals with Bacillus subtilis. In words: Antimicrobial activity against Bacillus subtilis by disk diffusion assay. The class given is functional, organism-based. The essentials: as §1
For experiment [9], the system named is Botrytis cinerea. In words: Antimicrobial activity against Botrytis cinerea by disk diffusion assay. The class given is functional. The essentials:
as §2

The test system of experiment [10] is Fusarium oxysporum. In words: Antimicrobial activity against Fusarium oxysporum by disk diffusion assay. The class given is functional. The essentials: as §2
Experiment [11] relates to Bacillus subtilis. In words: Antimicrobial activity against Bacillus subtilis at 30 ug/disk by disk diffusion assay. The format is functional. The conditions noted are these: read-out: IZ. The essentials: as §1
Experiment [12] has as its system Bacillus cereus. In words: Antimicrobial activity against Bacillus cereus at 30 ug/disk by disk diffusion assay. The conditions noted are these: read-out: IZ. The format is functional. The procedure, abridged: as §1

For `CCCCCCCCCC(=O)N1C[C@H](O)C[C@H]1C(=O)N1C[C@H](O)C[C@H]1C(=O)N[C@H](C(=O)NC(C)(C)C(=O)N[C@@H](CCC(N)=O)C(=O)NC(C)(C)C(=O)N[C@H](C(=O)N[C@H](CN)CC(C)C)[C@@H](C)CC)C(C)C` [CICADAPEPTIN II] (Decanoyl-[Hyp][Hyp]V[Aib]Q[Aib]I-X1), the zone of inhibition at 100 µg/disc came to 11 mm in experiment [1], 16 mm in experiment [2] and 12 mm in [3].

In the case of `CCCCCCCCCC(=O)N1C[C@H](O)C[C@H]1C(=O)N1C[C@H](O)C[C@H]1C(=O)N[C@H](C(=O)NC(C)(C)C(=O)N[C@@H](CCC(N)=O)C(=O)NC(C)(C)C(=O)N[C@@H](CC(C)C)C(=O)N[C@H](CN)CC(C)C)C(C)C` [CICADAPEPTIN I] (Decanoyl-[Hyp][Hyp]V[Aib]Q[Aib]L-X1), the zone of inhibition at 100 µg/disc in experiment [1] is 13 mm; in experiment [2], 16 mm; in experiment [3], 13 mm.

`CCCCCCC(=O)CCCCCC/C=C/C[C@@H](O)[C@H](O)[C@@](N)(CO)C(=O)O` [MYRIOCIN]: the outcome in experiment [4], in experiment [7] and in experiment [8] was inactive. For the same compound, the “inhibition zone (IZ)” value in experiment [5] is listed as 8 mm; in experiment [6], 14 mm; in experiment [9], 28 mm; in experiment [10] it was 17 mm.

`CN(C)[C@@H]1C(O)=C(C(N)=O)C(=O)[C@@]2(O)C(O)=C3C(=O)c4c(O)cccc4[C@@](C)(O)[C@H]3C[C@@H]12` [TETRACYCLINE]: the zone of inhibition at 30 µg/disc in experiment [11] turned out to be 18 mm; in experiment [12], 29 mm.
